# Laboratory results: ChEMBL document CHEMBL4706563, “Triphenylethylene analogues: Design, synthesis and evaluation of antitumor activity and topoisomerase inhibitors” (Eur J Med Chem, 2020)
# Calls of active or inactive are those of the source. The rule behind the calls is not given here.
# Columns and labels:
# Format in all cases: functional
# SR = assay: Antiproliferative activity against human SR cells assessed as growth inhibition at 10 uM relative to control; settings: read-out: GI
# Summary of the method: (§1)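 NCI 60 human tumour cell line panel screen. Compounds tested at a single dose and growth inhibition (%) determined for each line.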
# CCRF-CEM = assay: Antiproliferative activity against human CCRF-CEM cells assessed as growth inhibition at 10 uM relative to control; settings: read-out: GI
# Summary of the method: (§2)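 Single-dose screen run by the US National Cancer Institute across its 60-human tumour cell line panel. Each compound was tested at one concentration. Percent growth inhibition was recorded for each cell line.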
# HL-60(TB) = assay: Antiproliferative activity against human HL-60(TB) cells assessed as growth inhibition at 10 uM relative to control; settings: read-out: GI
# K562 = assay: Antiproliferative activity against human K562 cells assessed as growth inhibition at 10 uM relative to control; settings: read-out: GI; summary of the method: as §2
# MOLT-4 = assay: Antiproliferative activity against human MOLT-4 cells assessed as growth inhibition at 10 uM relative to control; settings: read-out: GI; summary of the method: as §2
# RPMI-8226 = assay: Antiproliferative activity against human RPMI-8226 cells assessed as growth inhibition at 10 uM relative to control; settings: read-out: GI; summary of the method: as §2
# A549 = assay: Antiproliferative activity against human A549 cells assessed as growth inhibition at 10 uM relative to control; settings: read-out: GI; summary of the method: as §2
# EKVX = assay: Antiproliferative activity against human EKVX cells assessed as growth inhibition at 10 uM relative to control; settings: read-out: GI; summary of the method: as §2
# HOP-62 = assay: Antiproliferative activity against human HOP-62 cells assessed as growth inhibition at 10 uM relative to control; settings: read-out: GI; summary of the method: as §2
# HOP-92 = assay: Antiproliferative activity against human HOP-92 cells assessed as growth inhibition at 10 uM relative to control; settings: read-out: GI; summary of the method: as §2
# NCI-H226 = assay: Antiproliferative activity against human NCI-H226 cells assessed as growth inhibition at 10 uM relative to control; settings: read-out: GI; summary of the method: as §2
# NCI-H23 = assay: Antiproliferative activity against human NCI-H23 cells assessed as growth inhibition at 10 uM relative to control; summary of the method: as §2
# NCI-H322M = assay: Antiproliferative activity against human NCI-H322M cells assessed as growth inhibition at 10 uM relative to control; settings: read-out: GI; summary of the method: as §2
# NCI-H460 = assay: Antiproliferative activity against human NCI-H460 cells assessed as growth inhibition at 10 uM relative to control; settings: read-out: GI; summary of the method: as §2
# NCI-H522 = assay: Antiproliferative activity against human NCI-H522 cells assessed as growth inhibition at 10 uM relative to control; settings: read-out: GI; summary of the method: as §2
# COLO 205 = assay: Antiproliferative activity against human COLO 205 cells assessed as growth inhibition at 10 uM relative to control; settings: read-out: GI; summary of the method: as §2
# HCC 2998 = assay: Antiproliferative activity against human HCC 2998 cells assessed as growth inhibition at 10 uM relative to control; summary of the method: as §2
# HCT-116 = assay: Antiproliferative activity against human HCT-116 cells assessed as growth inhibition at 10 uM relative to control; settings: read-out: GI; summary of the method: as §2
# HCT-15 = assay: Antiproliferative activity against human HCT-15 cells assessed as growth inhibition at 10 uM relative to control; settings: read-out: GI; summary of the method: as §2
# HT-29 = assay: Antiproliferative activity against human HT29 cells assessed as growth inhibition at 10 uM relative to control; settings: read-out: GI; summary of the method: as §2
# KM12 = assay: Antiproliferative activity against human KM12 cells assessed as growth inhibition at 10 uM relative to control; settings: read-out: GI; summary of the method: as §2
# SW-620 = assay: Antiproliferative activity against human SW-620 cells assessed as growth inhibition at 10 uM relative to control; settings: read-out: GI; summary of the method: as §1
# SF-295 = assay: Antiproliferative activity against human SF-295 cells assessed as growth inhibition at 10 uM relative to control; summary of the method: as §2
# SF-539 = assay: Antiproliferative activity against human SF-539 cells assessed as growth inhibition at 10 uM relative to control; settings: read-out: GI; summary of the method: as §2
# SNB-19 = assay: Antiproliferative activity against human SNB-19 cells assessed as growth inhibition at 10 uM relative to control; summary of the method: as §1
# SNB-75 = assay: Antiproliferative activity against human SNB-75 cells assessed as growth inhibition at 10 uM relative to control; settings: read-out: GI; summary of the method: as §1
# U-251 = assay: Antiproliferative activity against human U251 cells assessed as growth inhibition at 10 uM relative to control; settings: read-out: GI; summary of the method: as §1
# LOX IMVI = assay: Antiproliferative activity against human LOX IMVI cells assessed as growth inhibition at 10 uM relative to control; settings: read-out: GI; summary of the method: as §2
# Malme-3M = assay: Antiproliferative activity against human Malme-3M cells assessed as growth inhibition at 10 uM relative to control; settings: read-out: GI; summary of the method: as §2
# M14 = assay: Antiproliferative activity against human M14 cells assessed as growth inhibition at 10 uM relative to control; settings: read-out: GI; summary of the method: as §2
# MDA-MB-435 = assay: Antiproliferative activity against human MDA-MB-435 cells assessed as growth inhibition at 10 uM relative to control; settings: read-out: GI; summary of the method: as §2
# SK-MEL-2 = assay: Antiproliferative activity against human SK-MEL-2 cells assessed as growth inhibition at 10 uM relative to control; settings: read-out: GI; summary of the method: as §2
# SK-MEL-28 = assay: Antiproliferative activity against human SK-MEL-28 cells assessed as growth inhibition at 10 uM relative to control; settings: read-out: GI; summary of the method: as §1
# SK-MEL-5 = assay: Antiproliferative activity against human SK-MEL-5 cells assessed as growth inhibition at 10 uM relative to control; settings: read-out: GI; summary of the method: as §1
# UACC-257 = assay: Antiproliferative activity against human UACC-257 cells assessed as growth inhibition at 10 uM relative to control; settings: read-out: GI; summary of the method: as §1
# UACC-62 = assay: Antiproliferative activity against human UACC-62 cells assessed as growth inhibition at 10 uM relative to control; settings: read-out: GI; summary of the method: as §1
# IGROV-1 = assay: Antiproliferative activity against human IGROV-1 cells assessed as growth inhibition at 10 uM relative to control; settings: read-out: GI; summary of the method: as §2
# OVCAR-3 = assay: Antiproliferative activity against human OVCAR-3 cells assessed as growth inhibition at 10 uM relative to control; settings: read-out: GI; summary of the method: as §2
# OVCAR-4 = assay: Antiproliferative activity against human OVCAR-4 cells assessed as growth inhibition at 10 uM relative to control; settings: read-out: GI; summary of the method: as §2
# NCI/ADR-RES = assay: Antiproliferative activity against human NCI/ADR-RES cells assessed as growth inhibition at 10 uM relative to control; settings: read-out: GI; summary of the method: as §2
# SK-OV-3 = assay: Antiproliferative activity against human SK-OV-3 cells assessed as growth inhibition at 10 uM relative to control; settings: read-out: GI; summary of the method: as §1
# 786-0 = assay: Antiproliferative activity against human 786-0 cells assessed as growth inhibition at 10 uM relative to control; settings: read-out: GI; summary of the method: as §2
# A498 = assay: Antiproliferative activity against human A498 cells assessed as growth inhibition at 10 uM relative to control; settings: read-out: GI; summary of the method: as §2
# ACHN = assay: Antiproliferative activity against human ACHN cells assessed as growth inhibition at 10 uM relative to control; settings: read-out: GI; summary of the method: as §2
# CAKI-1 = assay: Antiproliferative activity against human CAKI-1 cells assessed as growth inhibition at 10 uM relative to control; settings: read-out: GI; summary of the method: as §2
# SN12C = assay: Antiproliferative activity against human SN12C cells assessed as growth inhibition at 10 uM relative to control; settings: read-out: GI; summary of the method: as §1
# TK-10 = assay: Antiproliferative activity against human TK-10 cells assessed as growth inhibition at 10 uM relative to control; settings: read-out: GI; summary of the method: as §1
# UO-31 = assay: Antiproliferative activity against human UO-31 cells assessed as growth inhibition at 10 uM relative to control; settings: read-out: GI; summary of the method: as §1
# PC-3 = assay: Antiproliferative activity against human PC-3 cells assessed as growth inhibition at 10 uM relative to control; settings: read-out: GI; summary of the method: as §2
# DU-145 = assay: Antiproliferative activity against human DU-145 cells assessed as growth inhibition at 10 uM relative to control; settings: read-out: GI; summary of the method: as §2
# MCF7 = assay: Antiproliferative activity against human MCF7 cells assessed as growth inhibition at 10 uM relative to control; settings: read-out: GI; summary of the method: as §2
# MDA-MB-231 = assay: Antiproliferative activity against human MDA-MB-231 cells assessed as growth inhibition at 10 uM relative to control; summary of the method: as §2
# Hs-578T = assay: Antiproliferative activity against human Hs-578T cells assessed as growth inhibition at 10 uM relative to control; settings: read-out: GI; summary of the method: as §2
# BT-549 = assay: Antiproliferative activity against human BT-549 cells assessed as growth inhibition at 10 uM relative to control; settings: read-out: GI; summary of the method: as §2
# T47D = assay: Antiproliferative activity against human T47D cells assessed as growth inhibition at 10 uM relative to control; settings: read-out: GI; summary of the method: as §1
# MDA-MB-468 = assay: Antiproliferative activity against human MDA-MB-468 cells assessed as growth inhibition at 10 uM relative to control; settings: read-out: GI; summary of the method: as §2
# OVCAR-8 = assay: Antiproliferative activity against human OVCAR-8 cells assessed as growth inhibition at 10 uM relative to control; settings: read-out: GI; summary of the method: as §2
compound,measurement,setting,value
C/C(=C(/c1ccccc1)c1ccc(OCC(O)CN2CCOCC2)cc1)c1ccccc1 (configuration not stated),inhibition of growth at 10 µM,SR,52.8%
same,inhibition of growth at 10 µM,CCRF-CEM,19.6%
same,inhibition of growth at 10 µM,HL-60(TB),39.3%
same,inhibition of growth at 10 µM,K562,80.3%
same,inhibition of growth at 10 µM,MOLT-4,38.5%
same,inhibition of growth at 10 µM,RPMI-8226,25%
same,inhibition of growth at 10 µM,A549,12.8%
same,inhibition of growth at 10 µM,EKVX,3.36%
same,inhibition of growth at 10 µM,HOP-62,9.9%
same,inhibition of growth at 10 µM,HOP-92,19.8%
same,inhibition of growth at 10 µM,NCI-H226,3.44%
same,growth inhibition (GI),NCI-H23,inactive
same,inhibition of growth at 10 µM,NCI-H322M,4.48%
same,inhibition of growth at 10 µM,NCI-H460,7.41%
same,inhibition of growth at 10 µM,NCI-H522,26.7%
same,inhibition of growth at 10 µM,COLO 205,30.6%
same,growth inhibition (GI),HCC 2998,inactive
same,inhibition of growth at 10 µM,HCT-116,53.6%
same,inhibition of growth at 10 µM,HCT-15,46.2%
same,inhibition of growth at 10 µM,HT-29,86.9%
same,inhibition of growth at 10 µM,KM12,36.4%
same,inhibition of growth at 10 µM,SW-620,11.4%
same,growth inhibition (GI),SF-295,inactive
same,inhibition of growth at 10 µM,SF-539,25.8%
same,growth inhibition (GI),SNB-19,inactive
same,inhibition of growth at 10 µM,SNB-75,8.61%
same,inhibition of growth at 10 µM,U-251,19.9%
same,inhibition of growth at 10 µM,LOX IMVI,12.2%
same,inhibition of growth at 10 µM,Malme-3M,24.8%
same,inhibition of growth at 10 µM,M14,-45.1%
same,inhibition of growth at 10 µM,MDA-MB-435,9.29%
same,inhibition of growth at 10 µM,SK-MEL-2,1.12%
same,inhibition of growth at 10 µM,SK-MEL-28,10%
same,inhibition of growth at 10 µM,SK-MEL-5,12.9%
same,inhibition of growth at 10 µM,UACC-257,6.64%
same,inhibition of growth at 10 µM,UACC-62,3%
same,inhibition of growth at 10 µM,IGROV-1,3.82%
same,inhibition of growth at 10 µM,OVCAR-3,9.6%
same,inhibition of growth at 10 µM,OVCAR-4,10.7%
same,inhibition of growth at 10 µM,NCI/ADR-RES,6.78%
same,inhibition of growth at 10 µM,SK-OV-3,8.68%
same,inhibition of growth at 10 µM,786-0,32.9%
same,inhibition of growth at 10 µM,A498,8.44%
same,inhibition of growth at 10 µM,ACHN,1.16%
same,inhibition of growth at 10 µM,CAKI-1,19.9%
same,inhibition of growth at 10 µM,SN12C,11.6%
same,inhibition of growth at 10 µM,TK-10,5.68%
same,inhibition of growth at 10 µM,UO-31,26.3%
same,inhibition of growth at 10 µM,PC-3,28.2%
same,inhibition of growth at 10 µM,DU-145,1.88%
same,inhibition of growth at 10 µM,MCF7,15.8%
same,growth inhibition (GI),MDA-MB-231,inactive
same,inhibition of growth at 10 µM,Hs-578T,9.19%
same,inhibition of growth at 10 µM,BT-549,6.69%
same,inhibition of growth at 10 µM,T47D,39.7%
same,inhibition of growth at 10 µM,MDA-MB-468,14.9%
same,inhibition of growth at 10 µM,OVCAR-8,11.5%
